Source: ChEMBL document CHEMBL3797146, “FimH Antagonists: Phosphate Prodrugs Improve Oral Bioavailability” (J Med Chem, 2016)

Assays:
[1] = Stability in fasted state simulated gastric fluid assessed as parent compound remaining in absence of pepsin after 2 hrs; format: ADME, tissue-based, Stomach; settings: fasted state simulated gastric fluid without pepsin; read-out: Stability
Outline: (§1)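 Compound incubated for 120 min in fasted- or fed-state simulated gastric fluid, in simulated gastric fluid, or in buffer sGF (sGF prepared without pepsin), with water as reference medium. Remaining compound is expressed as percent of the t=0 concentration, as the mean of triplicates ± SD.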

[2] = Stability in fed state simulated gastric fluid assessed as parent compound remaining in absence of pepsin after 2 hrs; format: ADME, tissue-based, Stomach; settings: fed state simulated gastric fluid without pepsin; read-out: Stability; outline: as §1
[3] = Stability in simulated gastric fluid assessed as parent compound remaining in absence of pepsin after 2 hrs; format: ADME, tissue-based, Stomach; settings: simulated gastric fluid without pepsin; read-out: Stability; outline: as §1
[4] = Stability in buffer simulated gastric fluid assessed as parent compound remaining in absence of pepsin after 2 hrs; format: ADME, tissue-based, Stomach; settings: buffer simulated gastric fluid without pepsin; read-out: Stability; outline: as §1
[5] = Stability in water assessed as parent compound remaining in absence of pepsin after 2 hrs; format: physicochemical; settings: read-out: Stability; outline: as §1
[6] = Stability in fasted state simulated gastric fluid assessed as parent compound remaining in absence of pancreatin after 2 hrs; format: ADME, tissue-based, Stomach; settings: fasted state simulated gastric fluid without pancreatin; read-out: Stability
[7] = Stability in fed state simulated gastric fluid assessed as parent compound remaining in absence of pancreatin after 2 hrs; format: ADME, tissue-based, Stomach; settings: fed state simulated gastric fluid without pancreatin; read-out: Stability
[8] = Stability in simulated gastric fluid assessed as parent compound remaining in absence of pancreatin after 2 hrs; format: ADME, tissue-based, Stomach; settings: simulated gastric fluid without pancreatin; read-out: Stability
[9] = Stability in water assessed as parent compound remaining in absence of pancreatin after 2 hrs; format: physicochemical; settings: read-out: Stability
[10] = Thermodynamic solubility of the compound in 50 mM pH 6.5 phosphate buffer by LC-MS method; format: physicochemical; settings: read-out: Therm_solubility
Outline: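 Thermodynamic solubility determined in phosphate buffer (50 mM, pH 6.5).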

[11] = Stability of the compound assessed as half life for human Caco2 cells phosphatase mediated compound hydrolysis at 62.5 uM by LC-MS method; format: ADME, cell-based; settings: Caco-2 cells
Outline: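 Prodrug in Dulbecco's Modified Eagle's Medium (62.5 µM) applied to the apical chamber of the Caco-2 system. Unchanged prodrug was monitored by LC-MS, and t1/2 was calculated from remaining prodrug concentration versus incubation time.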

[12] = Stability in buffer simulated gastric fluid assessed as parent compound remaining in absence of pepsin after 2 hrs; settings: buffer simulated gastric fluid without pepsin
[13] = Drug metabolism in human Caco2 cells assessed as active parent compound level in basolateral side at 62.5 uM applied at apical compartment measured after 60 mins by LC-MS method; format: ADME, cell-based; settings: caco-2, 1 h
Outline: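 Caco-2 monolayer. Test article in Dulbecco's Modified Eagle's Medium at 62.5 µM was applied to the apical chamber. After 60 min, the active principle that had accumulated in the basal receiver chamber was quantified.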

[14] = tested on: Mus musculus; experiment: Cmax in C3H/HeN mouse assessed as compound 5 level at 10 mg/kg, po administered as single dose by LC-MS method; format: ADME, organism-based; set-up: dose 10 mg/kg, route oral; settings: in vivo
Outline: (§2)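 Single oral dose given to female C3H/HeN mice. Active principle was measured in urine over 0–24 h, and Cmax, Tmax and urine AUC0–24 were derived from the concentration profiles. The 7.7 mg/kg dose was given as a suspension. Values are means with SD for groups of three mice, or five at 7.7 mg/kg.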

[15] = tested on: Mus musculus; experiment: Tmax in C3H/HeN mouse assessed as compound 5 level at 10 mg/kg, po administered as single dose by LC-MS method; format: ADME, organism-based; settings: in vivo; outline: as §2
[16] = AUC (0 to 24 hrs) in C3H/HeN mouse urine assessed as compound 5 level at 10 mg/kg, po administered as single dose by LC-MS method; format: ADME, organism-based; set-up: time < 24 hr, dose 10 mg/kg, route oral; settings: in vivo; outline: as §2
[17] = tested on: Mus musculus; experiment: Cmax in C3H/HeN mouse assessed as compound 4 level at 10 mg/kg, po administered as single dose by LC-MS method; format: ADME, organism-based; set-up: dose 10 mg/kg, route oral; settings: in vivo; outline: as §2
[18] = tested on: Mus musculus; experiment: Tmax in C3H/HeN mouse assessed as compound 4 level at 10 mg/kg, po administered as single dose by LC-MS method; format: ADME, organism-based; settings: in vivo; outline: as §2
[19] = AUC (0 to 24 hrs) in C3H/HeN mouse urine assessed as compound 4 level at 10 mg/kg, po administered as single dose by LC-MS method; format: ADME, organism-based; set-up: dose 10 mg/kg, time < 24 hr, route oral; settings: in vivo; outline: as §2

Row | Compound | remaining at 2 h [1] | remaining at 2 h [2] | remaining at 2 h [3] | remaining at 2 h [4] | remaining at 2 h [5] | remaining at 2 h [6] | remaining at 2 h [7] | remaining at 2 h [8] | remaining at 2 h [9] | solubility thermodynamic [10] | half-life at 62.5 µM [11] | remaining at 2 h [12] | other results
1 | N#Cc1ccc(-c2ccc(O[C@H]3O[C@H](CO)[C@@H](O)[C@H](O)[C@@H]3OP(=O)([O-])[O-])c(Cl)c2)cc1.[Na+].[Na+] | > 80% | > 80% | > 80% | > 80% | > 80% | > 80% | > 80% | > 80% | > 80% | > 3000 µg/mL | 13 min | > 80% | 
2 | N#Cc1ccc(-c2ccc(O[C@H]3O[C@H](COP(=O)([O-])[O-])[C@@H](O)[C@H](O)[C@@H]3O)c(Cl)c2)cc1.[Na+].[Na+] | > 80% | > 80% | > 80% | > 80% | > 80% | > 80% | > 80% | > 80% | > 80% | > 3000 µg/mL | 48 min | > 80% | 
3 | N.N.O=[N+]([O-])c1ccc2c(c1)CCN2c1ccc(O[C@H]2O[C@H](COCOP(=O)(O)O)[C@@H](O)[C@H](O)[C@@H]2O)cc1 |  |  |  |  |  |  |  |  |  | > 3000 µg/mL | 11 min |  | Drug metabolism [13]: Dose-dependent effect; Cmax [14]: 4500 ng/mL; Tmax [15]: 180 min; AUC [16]: 24.6 µg·h/mL
4 | N#Cc1ccc(-c2ccc(O[C@H]3O[C@H](CO)[C@@H](O)[C@H](OP(=O)([O-])[O-])[C@@H]3O)c(Cl)c2)cc1.[Na+].[Na+] |  |  |  |  |  |  |  |  |  | > 3000 µg/mL | 12 min |  | Drug metabolism [13]: Dose-dependent effect; Cmax [17]: 40700 ng/mL; Tmax [18]: 54 min; AUC [19]: 103.9 µg·h/mL
5 | N.N.O=P(O)(O)O[C@@H]1[C@H](O)[C@@H](Oc2ccc(-c3ccccc3)cc2)O[C@H](CO)[C@H]1O |  |  |  |  |  |  |  |  |  | > 3000 µg/mL | 13 min |  | 
6 | N.N.O=P(O)(O)OC[C@H]1O[C@H](Oc2ccc(-c3ccccc3)cc2)[C@@H](O)[C@@H](O)[C@@H]1O |  |  |  |  |  |  |  |  |  | > 3000 µg/mL | > 60 min |  | 
7 | N.N.O=P(O)(O)O[C@@H]1[C@@H](Oc2ccc(-c3ccccc3)cc2)O[C@H](CO)[C@@H](O)[C@@H]1O |  |  |  |  |  |  |  |  |  | > 3000 µg/mL | 12 min |  | 
8 | N.N.O=P(O)(O)O[C@H]1[C@H](O)[C@H](O)[C@@H](Oc2ccc(-c3ccccc3)cc2)O[C@@H]1CO |  |  |  |  |  |  |  |  |  | 2700 µg/mL | > 60 min |  | 
9 | N#Cc1ccc(-c2ccc(O[C@H]3O[C@H](CO)[C@@H](OP(=O)([O-])[O-])[C@H](O)[C@@H]3O)c(Cl)c2)cc1.[Na+].[Na+] | > 80% | > 80% | > 80% | > 80% | > 80% | > 80% | > 80% | > 80% | > 80% | > 3000 µg/mL | 43 min | > 80% | Cmax [17]: 57000 ng/mL; Tmax [18]: 26.4 min; AUC [19]: 226.4 µg·h/mL
